# Assay outcomes deposited in PubChem BioAssay by several laboratories.
# b-catenin transl = beta-catenin nuclear translocation modulation; HeLa beta-catenin nuclear translocation, immunofluorescence imaging; nuclear translocation activity, % at 5 µM; 190,000 compounds, 0.3% hits; AID 1665;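 active = nuclear translocation activity above 50% at 5 µM, with a well cell count of 50 or more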;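 also: per-cell ratio of nuclear to cytoplasmic median beta-catenin stain intensity; plate controls were DMSO negative control for no effect and GSK-3 inhibitor IX positive control for full effect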
#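 System: HeLa cells, endogenous beta-catenin; compound dosing: 5 µM primary single dose, 0.1% DMSO, 0.02–20 µM confirmation series; incubation: 24 h compound exposure at 37°C, 5% CO2; signal: beta-catenin immunofluorescence imaging with DAPI; evaluation: % activation, nuclear-to-cytoplasmic median beta-catenin signal ratio per cell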
# Insulin prom up = MIN6 insulin promoter up-regulation. MIN6 insulin promoter-GFP reporter, high-content imaging; hits give high values. z-score at 5 µM. 190,000 compounds, 0.3% hits. AID 1625;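 active = z-score above 3 at 5 µM with at least 500 cells counted in the well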
# Autophagy HCS = autophagy modulation, high-content screen | MEF GFP-LC3 puncta imaging; test concentration mostly 10 µM | calls only at 10 µM (by protocol) | 190,000 compounds, 0.98% hits;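 active = percentage of spot-positive cells more than 3 SD above its plate mean, without a fluorescence outlier flag or 80% toxicity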;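 also: spot-positive cell cutoff set from DMSO-treated cells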
# MT stabilizer = microtubule stabilizers in HeLa cells; 200,000 compounds, 0.83% hits; HeLa tubulin immunostaining HCS, 24 h; share of cells brighter than vehicle mean+2SD; % tubulin-high responders, % at 10 µM;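 active = plate Z-score above 3 for both tubulin-high and condensed-nucleus cell shares, with cell loss under 80%, at 10 µM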;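 also: anti alpha tubulin signal scored within the nucleus-defined area of each cell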
# Wee1 stabilizer = inhibitors of human Wee1 degradation | HeLa Luc-Wee1K328M stability, luciferase luminescence; 100% = proteasome inhibitor MG132 effect | reporter increase, % at 5 µM | 220,000 compounds, 1.2% hits | AID 1321;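 active = activation above the mean of all tested compounds plus 3 SD, set per screening run, cut at about 8.8% in these data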;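 also: cells exposed to compound for 20 h before luminescence read; 0% = DMSO alone and 100% = MG132 at 30 µM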
# Target sequence (P30291 whole entry K328M): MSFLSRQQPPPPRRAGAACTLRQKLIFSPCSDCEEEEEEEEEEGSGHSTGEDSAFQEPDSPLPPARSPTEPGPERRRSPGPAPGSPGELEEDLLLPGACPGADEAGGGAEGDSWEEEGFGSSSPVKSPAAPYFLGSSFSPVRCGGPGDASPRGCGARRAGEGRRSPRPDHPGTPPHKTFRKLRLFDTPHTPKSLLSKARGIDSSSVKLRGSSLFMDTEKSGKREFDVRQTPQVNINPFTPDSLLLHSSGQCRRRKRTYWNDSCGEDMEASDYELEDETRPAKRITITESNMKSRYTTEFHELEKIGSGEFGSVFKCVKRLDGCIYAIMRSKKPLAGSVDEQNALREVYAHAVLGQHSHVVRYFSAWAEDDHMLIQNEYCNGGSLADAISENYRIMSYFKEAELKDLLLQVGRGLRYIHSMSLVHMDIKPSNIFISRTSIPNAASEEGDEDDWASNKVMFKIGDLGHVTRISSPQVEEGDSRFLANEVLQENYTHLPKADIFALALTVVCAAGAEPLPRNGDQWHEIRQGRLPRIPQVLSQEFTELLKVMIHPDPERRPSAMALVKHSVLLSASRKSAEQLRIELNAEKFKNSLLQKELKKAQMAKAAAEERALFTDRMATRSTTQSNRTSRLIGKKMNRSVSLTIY
# An asterisk follows results filed as active; i = inactive; ? = inconclusive; nt = not tested or not shown; + = active, no number. Hits are enriched below; roughly 2.9% of the tested compounds scored in any of these assays.
SMILES,b-catenin transl,Insulin prom up,Autophagy HCS,MT stabilizer,Wee1 stabilizer
O=C1/C(=C/c2ccc([N+](=O)[O-])cc2)CCc2ccccc21,1,-0.63,nt,nt,8
Cc1ccc(Cn2ccc(NC(=O)CCSc3nc(-c4ccco4)cc(C(F)(F)F)n3)n2)cc1,1,0.16,i,36*,3
CCOC(=O)c1ccc(NC(=O)c2cc3c(s2)CCC3)cc1,0,-0.66,nt,nt,-1
Cc1ccc(F)cc1NC(=O)CCC(=O)c1cccs1,-1,1.4,i,1,0
Cc1cccc(Sc2c(C=O)c3ccccc3n2C)c1,nt,nt,i,3,-1
O=C(NC1=NCCS1)C1Cc2ccccc2CN1C(=O)c1ccccc1 (stereo not given),0,3.1*,i,5,0
Cc1ccc(-n2ncc(C(=O)Nc3cc(Cl)ccc3Cl)c2C2CCNCC2)cc1,0,0.1,+,5,-3
COc1ccccc1NS(=O)(=O)c1cccc(NC(=O)NCCCl)c1,-1,0.3,nt,nt,11*
CC(=O)NNC(=O)c1csc(-c2csc(C)n2)n1,0,-0.36,nt,nt,-1
CC1CCc2nc(NC(=O)C3CCCO3)sc2C1 (stereo not given),nt,0.23,i,2,9.7*
N#CCCN1CCN(C(=O)c2c(N)no[n+]2[O-])CC1,-2,-0.39,i,1,-1
C#Cc1ccc([C@@H]2C=C(C(=O)N3CCN(Cc4ccc5c(c4)OCO5)CC3)O[C@H](OCCCCO)C2)cc1,-1,-0.53,i,7,0
Cc1ccc(-c2nnc(N)s2)cc1,-6,0.43,i,4,-1
CSc1nc(=S)n(Cc2ccccc2)c(C)c1C(C)=O,1,-0.06,+,3,0
COc1ccc(Oc2nccc(-c3ccc(F)cc3)c2C#N)cc1,nt,nt,i,3,12*
C/C=C/C(=O)Nc1cccc(C2=NOC3(C2)C[C@H](C(N)=O)N(C(=O)c2ccccc2C(=O)c2ccccc2)C3)c1 (stereo not given in full),-2,0.12,nt,nt,nt
O=C(O)C(=O)/C(=C\c1cccc2ccccc12)c1ccc2ccccc2n1,nt,0.07,i,41*,0
Cc1nc2ccccc2c2c1C(=O)N(c1cccc(C(=O)O)c1)C2=O,-5,-0.15,i,4,-3
O=C1CCC(=O)N1CCC(c1ccc(F)cc1)c1ccco1 (stereo not given),nt,nt,i,2,0
Cc1ccc2nc3sc(C(=O)Nc4c(C)[nH]c(=O)[nH]c4=O)c(N)c3cc2c1,0,nt,i,3,2
CCn1c(COc2cc(C)ccc2C(C)C)nnc1SCC(=O)Nc1nccs1,-5,-0.31,i,1,11*
c1ccc(CNc2ncnc3c2cnn3-c2ccccc2)cc1,12,0.95,i,54*,3
CC(C)CC(=O)NC(=S)Nc1ccc(N2CCCC2)c(Cl)c1,-2,1.5,nt,nt,10*
CCCn1c(SCC(=O)N2CCN(c3ccccc3)CC2)nc2ccccc2c1=O,nt,-0.68,i,2,-2
O=C(c1ccccc1)c1c2c(cc3sc4ccccc4[n+]13)-c1cccc3cccc-2c13,24,?,+,4,-2
SMILES,b-catenin transl,Insulin prom up,Autophagy HCS,MT stabilizer,Wee1 stabilizer
O=C1CC(N2CCN(S(=O)(=O)c3ccc(Cl)cc3)CC2)C(=O)N1CCc1ccccc1 (stereo not given),-2,nt,i,2,-3
c1ccc(CSC2=NCCCN2)cc1,-5,nt,i,1,4
O=C(CCC(=O)N1CCN(S(=O)(=O)c2ccc3ccccc3c2)CC1)Nc1cc(Cl)cc(Cl)c1,5,-0.22,i,2,-2
O=[N+]([O-])c1ccccc1-c1ccc(C(=S)N2CCCC2)o1,-1,1.2,i,4,4
O=C(CCc1ccccc1)n1nc(-c2ccco2)nc1SCc1ccccc1,nt,-0.5,i,7,7
CCC1=[N+](CC(=O)c2ccc(Br)cc2)CCn2c(C)ccc21,5,0.18,nt,nt,11*
Cc1ccc(N=C2NC(=O)/C(=C\c3ccc(C)s3)S2)cc1,2,nt,i,6.3*,3
COC(=O)c1ccccc1NC(=O)COc1ccccc1,1,0.19,i,5,13*
Cc1cccc(OCCn2c(NC(=O)c3ccco3)nc3ccccc32)c1,nt,-1.1,+,4,-2
CC1CCN(CCNC(=S)Nc2ccc(Cl)cc2)CC1,-2,-0.21,i,4,-3
CCCCC(=O)N/N=C(/C)C1=C(C)C(C)(C)OC1=O,-2,0.06,i,6,1
O=S(=O)(c1ccccc1)N1CCN(c2nnc(-c3ccccc3)c3ccccc23)CC1,7,-0.05,nt,nt,9.5*
CC(C)N1CCC(N2CCN(CC#Cc3ccccc3)CC2CCO)CC1 (stereo not given),1,-0.78,i,4,16*
CCN(CC)c1ccc(/C=C/c2nc3ccccc3s2)cc1,nt,nt,+,1,-3
COc1cc(C2C(C#N)=C(N)Oc3cc(N)ccc32)cc(OC)c1OC (stereo not given),71*,0.18,+,18*,2
COc1ccc(S(=O)(=O)Nc2cc([N+](=O)[O-])ccc2OC)cc1,7,0.32,i,28*,-1
c1cnc(Sc2ccc3nnnn3n2)nc1,-1,-0.06,i,1,-1
COc1ccccc1N=CC1=C(O)CC(c2ccccc2)CC1=O (stereo not given),96*,0.48,i,5,-2
Cc1cc(N2CCN(Cc3nc(-c4ccc(Cl)cc4)oc3C)CC2)cc(C)n1,1,-0.79,nt,nt,-2
COc1ccc(OC)c(C(=O)c2oc3ccccc3c2NC(C)=O)c1,-2,-0.12,i,17*,0
CNc1cc(C)nc(-n2nc(C)cc2C)n1,0,0.41,i,2,1
COC(=O)c1sccc1NC(=O)/C=C/c1ccc(Cl)cc1,-3,0.64,i,3,-1
COCCn1nnnc1CN(CCc1ccccc1)Cc1cc2cc(OC)ccc2[nH]c1=O,nt,nt,i,4,-1
Cc1ccc(S(=O)(=O)N2CCN(C3CC(=O)N(CCc4ccccc4)C3=O)CC2)cc1C (stereo not given),0,0.69,i,2,9.9*
O=C(CCl)Nc1cccc2ncccc12,9,4*,i,6,1
Cc1sc2ncnc(NCC(c3ccco3)N(C)C)c2c1C (stereo not given),nt,nt,i,4,-2
CCn1c2ccccc2c2cc(/C=N/NC(=O)c3ccccc3)ccc21,1,-0.61,i,20*,-3
